Measurements reported in ChEMBL document CHEMBL4680083, “Identification of Tricyclic Agonists of Sphingosine-1-phosphate Receptor 1 (S1P) Employing Ligand-Based Drug Design” (J Med Chem, 2016).

Legend:
[1] = Plasma concentration in Lewis rat at 1 mg/kg, po measured at 24 hrs; format: ADME, organism-based; settings: Lewis, plasma
Procedure, shortened: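 Lewis rats received a single oral 1.0 mg/kg dose as solution or suspension in PEG300. Blood was drawn retro-orbitally under isoflurane at 4 h and 24 h, within the blood lymphocyte reduction study. n = 3−4 per group, group mean reported.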

[2] = target: Sphingosine 1-phosphate receptor 1 (Homo sapiens, UniProt P21453); test: Binding affinity to human S1P1
Chain of Sphingosine 1-phosphate receptor 1 (P21453 whole entry): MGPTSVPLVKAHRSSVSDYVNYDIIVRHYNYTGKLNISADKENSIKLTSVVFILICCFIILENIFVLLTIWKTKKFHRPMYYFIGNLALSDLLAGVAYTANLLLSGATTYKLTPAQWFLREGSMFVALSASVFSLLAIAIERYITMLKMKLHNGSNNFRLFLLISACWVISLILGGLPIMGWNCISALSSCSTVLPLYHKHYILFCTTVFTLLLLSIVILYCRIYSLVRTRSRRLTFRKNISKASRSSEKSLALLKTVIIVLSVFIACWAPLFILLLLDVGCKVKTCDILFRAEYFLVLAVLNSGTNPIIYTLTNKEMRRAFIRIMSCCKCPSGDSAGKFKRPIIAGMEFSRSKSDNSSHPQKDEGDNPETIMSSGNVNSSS

Cytochrome P450 2C8 = target: T1, Cytochrome P450 2C8 (Homo sapiens, UniProt P10632); test: Inhibition of CYP2C8 (unknown origin); format: ADME
T1 sequence (P10632 whole entry): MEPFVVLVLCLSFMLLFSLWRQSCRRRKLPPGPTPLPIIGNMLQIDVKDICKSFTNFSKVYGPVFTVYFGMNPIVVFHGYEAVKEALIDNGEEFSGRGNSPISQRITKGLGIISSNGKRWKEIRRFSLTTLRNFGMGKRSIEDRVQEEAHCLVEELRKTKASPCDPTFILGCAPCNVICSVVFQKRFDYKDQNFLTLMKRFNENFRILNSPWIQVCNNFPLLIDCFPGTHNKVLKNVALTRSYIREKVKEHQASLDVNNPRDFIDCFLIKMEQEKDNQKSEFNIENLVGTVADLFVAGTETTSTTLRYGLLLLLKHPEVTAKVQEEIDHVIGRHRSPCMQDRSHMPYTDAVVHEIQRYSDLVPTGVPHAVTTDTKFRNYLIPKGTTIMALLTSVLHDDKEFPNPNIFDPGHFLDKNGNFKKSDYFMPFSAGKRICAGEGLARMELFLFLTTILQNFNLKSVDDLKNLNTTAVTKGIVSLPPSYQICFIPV

[3] = Metabolic stability in monkey assessed as half-life; format: ADME, Macaca mulatta; settings: rhesus monkey
[4] = Tmax in mouse at 5 mg/kg, po or 2 mg/kg, iv; format: ADME, organism-based; settings: in vivo

O=C(O)C1CN(Cc2ccc3c(c2)CCc2c-3noc2-c2onc(-c3ccccc3)c2C(F)(F)F)C1
concentration at 24 h [1]: 13 nM
IC50 [2]: 0.00038 µM
IC50 (Cytochrome P450 2C8): 14 µM
half-life [3]: > 2 h
Tmax [4]: 3 h
